Our source for the MIC values is ChEMBL document CHEMBL4819149, “A facile reaction to access novel structural sulfonyl-hybridized imidazolyl ethanols as potential DNA-targeting antibacterial agents” (Bioorg Med Chem Lett, 2021).

Common to all, as to format: functional
Test [1] concerns Staphylococcus aureus. Briefly: Antibacterial activity against methicillin-resistant Staphylococcus aureus assessed as bacterial growth inhibition by broth microdilution method. Summed up: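 MIC read by micro broth dilution; values given in μg/mL.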
In general terms: Broth dilution looks for growth in wells or tubes with falling amounts of substance.

The test system of test [2] is Enterococcus faecalis. Briefly: Antibacterial activity against Enterococcus faecalis assessed as bacterial growth inhibition by broth microdilution method. Summed up:
(§1)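 MIC values reported in µg/mL, determined by broth microdilution in microdilution plates.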

Test [3] has as its system Staphylococcus aureus. As to the kind of experiment: Antibacterial activity against Staphylococcus aureus assessed as bacterial growth inhibition by broth microdilution method. In short, it runs like this: as §1
Test [4] deals with Staphylococcus aureus. Briefly: Antibacterial activity against Staphylococcus aureus ATCC 25923 assessed as bacterial growth inhibition by broth microdilution method. In short, it runs like this: as §1
The test system of test [5] is Staphylococcus aureus. As to the kind of experiment: Antibacterial activity against Staphylococcus aureus ATCC 29213 assessed as bacterial growth inhibition by broth microdilution method. In short, it runs like this:
as §1

The subject of test [6] is Klebsiella pneumoniae. Briefly: Antibacterial activity against Klebsiella pneumonia assessed as bacterial growth inhibition by broth microdilution method. Summed up: as §1
Test [7] relates to Pseudomonas aeruginosa. As to the kind of experiment: Antibacterial activity against Pseudomonas aeruginosa ATCC 27853 assessed as bacterial growth inhibition by broth microdilution method. Summed up: as §1
For test [8], the system named is Pseudomonas aeruginosa. As to the kind of experiment: Antibacterial activity against Pseudomonas aeruginosa assessed as bacterial growth inhibition by broth microdilution method. Summed up:
as §1

The subject of test [9] is Acinetobacter baumannii. Briefly: Antibacterial activity against Acinetobacter baumannii assessed as bacterial growth inhibition by broth microdilution method. In short, it runs like this:
as §1

In test [10] the test system is Escherichia coli. As to the kind of experiment: Antibacterial activity against Escherichia coli assessed as bacterial growth inhibition by broth microdilution method. Summed up:
as §1

Test [11] concerns Escherichia coli. As to the kind of experiment: Antibacterial activity against Escherichia coli ATCC 25922 assessed as bacterial growth inhibition by broth microdilution method. Summed up:
as §1

The structures appear in SMILES notation. Converted amounts (≈) assume the structure as drawn.

As usually defined, the MIC is the lowest concentration that inhibits growth of the organism. With `CC(C)c1nccn1C(CO)CS(=O)(=O)c1ccc(N)cc1` (stereo not given), the MIC came to 16 µg/mL (≈ 49.5 µM) in test [1]; 8 µg/mL (≈ 24.7 µM) in [2]; 128 µg/mL (≈ 396 µM) in test [3]; 32 µg/mL (≈ 98.9 µM) in test [4]; 64 µg/mL (≈ 198 µM) in [5]; 64 µg/mL (≈ 198 µM) in test [6]. The MIC in test [7] was determined as 64 µg/mL (≈ 198 µM); in test [8] it was 256 µg/mL (≈ 792 µM); in [9] it was 32 µg/mL (≈ 98.9 µM); in test [10] it was 128 µg/mL (≈ 396 µM); in test [11], 64 µg/mL (≈ 198 µM).
As for `CC(=O)Nc1ccc(S(=O)(=O)CC(CO)n2ccnc2C)cc1` (stereo not given), the MIC in test [1] is 8 µg/mL (≈ 23.7 µM); in [2], 64 µg/mL (≈ 190 µM); in test [3] it was 64 µg/mL (≈ 190 µM); in test [4], 64 µg/mL (≈ 190 µM); in test [5], 32 µg/mL (≈ 94.8 µM); in test [6], 128 µg/mL (≈ 379 µM). Further, the MIC was found to be 64 µg/mL (≈ 190 µM) in [7]; 128 µg/mL (≈ 379 µM) in test [8]; 16 µg/mL (≈ 47.4 µM) in [9]; 64 µg/mL (≈ 190 µM) in [10]; 32 µg/mL (≈ 94.8 µM) in [11].
`CCc1nc(C)cn1C(CO)CS(=O)(=O)c1ccc(N)cc1` (stereo not given): the MIC in test [1] came to 16 µg/mL (≈ 49.5 µM); in test [2], 16 µg/mL (≈ 49.5 µM); in test [3], 64 µg/mL (≈ 198 µM); in [4], 64 µg/mL (≈ 198 µM); in test [5] it was 128 µg/mL (≈ 396 µM); in test [6], 128 µg/mL (≈ 396 µM). Moreover, the MIC in test [7] turned out to be 32 µg/mL (≈ 98.9 µM); in test [8], 128 µg/mL (≈ 396 µM); in test [9] it was 64 µg/mL (≈ 198 µM); in test [10] it was 64 µg/mL (≈ 198 µM); in test [11] it was 32 µg/mL (≈ 98.9 µM).
In the case of `CCCc1nccn1C(CO)CS(=O)(=O)c1ccc(N)cc1` (stereo not given), the MIC came to 8 µg/mL (≈ 24.7 µM) in [1]; 32 µg/mL (≈ 98.9 µM) in test [2]; 128 µg/mL (≈ 396 µM) in test [3]; 64 µg/mL (≈ 198 µM) in [4]; 128 µg/mL (≈ 396 µM) in [5]; 128 µg/mL (≈ 396 µM) in test [6]. Further, the MIC in test [7] is 32 µg/mL (≈ 98.9 µM); in [8] it was 256 µg/mL (≈ 792 µM); in test [9], 32 µg/mL (≈ 98.9 µM); in test [10] it was 64 µg/mL (≈ 198 µM); in test [11] it was 64 µg/mL (≈ 198 µM).
Consider `CCc1nccn1C(CO)CS(=O)(=O)c1ccc(N)cc1` (stereo not given), for which the MIC in test [1] amounted to 16 µg/mL (≈ 51.7 µM); in test [2], 16 µg/mL (≈ 51.7 µM); in test [3], 64 µg/mL (≈ 207 µM); in [4], 64 µg/mL (≈ 207 µM); in [5], 64 µg/mL (≈ 207 µM); in [6], 128 µg/mL (≈ 414 µM). Further, the MIC was determined as 32 µg/mL (≈ 103 µM) in [7]; 256 µg/mL (≈ 827 µM) in test [8]; 64 µg/mL (≈ 207 µM) in test [9]; 64 µg/mL (≈ 207 µM) in test [10]; 32 µg/mL (≈ 103 µM) in test [11].
`CC(=O)Nc1ccc(S(=O)(=O)CC(CO)n2ccnc2C(C)C)cc1` (stereo not given): the MIC turned out to be 16 µg/mL (≈ 43.8 µM) in test [1]; 32 µg/mL (≈ 87.6 µM) in test [2]; 128 µg/mL (≈ 350 µM) in test [3]; 64 µg/mL (≈ 175 µM) in test [4]; 16 µg/mL (≈ 43.8 µM) in test [5]; 64 µg/mL (≈ 175 µM) in [6]. Moreover, the MIC in test [7] turned out to be 64 µg/mL (≈ 175 µM); in test [8], 256 µg/mL (≈ 700 µM); in test [9], 32 µg/mL (≈ 87.6 µM); in [10], 64 µg/mL (≈ 175 µM); in [11], 64 µg/mL (≈ 175 µM).
In the case of `CC(=O)Nc1ccc(S(=O)(=O)CC(CO)n2ccnc2)cc1` (stereo not given), the MIC in test [1] came to 32 µg/mL (≈ 99 µM); in test [2] it was 32 µg/mL (≈ 99 µM); in [3], 64 µg/mL (≈ 198 µM); in test [4], 64 µg/mL (≈ 198 µM); in test [5], 32 µg/mL (≈ 99 µM); in [6], 128 µg/mL (≈ 396 µM). Further, the MIC in [7] amounted to 64 µg/mL (≈ 198 µM); in test [8] it was 128 µg/mL (≈ 396 µM); in test [9], 64 µg/mL (≈ 198 µM); in [10], 64 µg/mL (≈ 198 µM); in [11], 64 µg/mL (≈ 198 µM).
Turning to `CC(=O)Nc1ccc(S(=O)(=O)CC(CO)n2cc(I)nc2C)cc1` (stereo not given), the MIC in test [1] was 64 µg/mL (≈ 138 µM); in [2], 256 µg/mL (≈ 553 µM); in [3], 64 µg/mL (≈ 138 µM); in test [4], 64 µg/mL (≈ 138 µM); in test [5] it was 64 µg/mL (≈ 138 µM); in test [6] it was 256 µg/mL (≈ 553 µM). Moreover, the MIC in test [7] came to 32 µg/mL (≈ 69.1 µM); in test [8], 256 µg/mL (≈ 553 µM); in test [9] it was 64 µg/mL (≈ 138 µM); in test [10], 64 µg/mL (≈ 138 µM); in test [11] it was 32 µg/mL (≈ 69.1 µM).
Regarding `CCc1nccn1C(CO)CS(=O)(=O)c1ccc(NC(C)=O)cc1` (stereo not given), the MIC in test [1] came out at 32 µg/mL (≈ 91.1 µM); in test [2] it was 32 µg/mL (≈ 91.1 µM); in test [3], 64 µg/mL (≈ 182 µM); in test [4] it was 64 µg/mL (≈ 182 µM); in [5], 16 µg/mL (≈ 45.5 µM); in test [6], 128 µg/mL (≈ 364 µM). Also, the MIC in test [7] is 64 µg/mL (≈ 182 µM); in test [8], 256 µg/mL (≈ 728 µM); in test [9] it was 16 µg/mL (≈ 45.5 µM); in test [10] it was 64 µg/mL (≈ 182 µM); in test [11] it was 32 µg/mL (≈ 91.1 µM).
In the case of `Cc1nc(I)cn1C(CO)CS(=O)(=O)c1ccc(N)cc1` (stereo not given), the MIC was determined as 32 µg/mL (≈ 76 µM) in test [1]; 64 µg/mL (≈ 152 µM) in test [2]; 64 µg/mL (≈ 152 µM) in test [3]; 64 µg/mL (≈ 152 µM) in [4]; 64 µg/mL (≈ 152 µM) in [5]; 64 µg/mL (≈ 152 µM) in test [6]. For the same compound, the MIC was 32 µg/mL (≈ 76 µM) in test [7]; 128 µg/mL (≈ 304 µM) in [8]; 32 µg/mL (≈ 76 µM) in test [9]; 128 µg/mL (≈ 304 µM) in [10]; 32 µg/mL (≈ 76 µM) in test [11].
